# Sampled rows, rich in hits. Any-hit rate of the full collection: about 3.8%.
# KCNQ1 block: inhibitors of human KCNQ1 channel, primary screen, cell-based, thallium flux, high-throughput; Potassium voltage-gated channel subfamily KQT member 1 (Homo sapiens), P51787; CHO-K1 KCNQ1, FluxOR thallium flux fluorescence; hits give high values; B-score at 10 µM; actives 1.3% (n = 310,000); AID 2642, 2010;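 active = compounds whose thallium flux B-score, printed positive for inhibition, exceeds three library SD while starting fluorescence stays within three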;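 also: channel opened by potassium depolarization with thallium stimulus after 20 min compound exposure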
# Target sequence (P51787 whole entry, looked up): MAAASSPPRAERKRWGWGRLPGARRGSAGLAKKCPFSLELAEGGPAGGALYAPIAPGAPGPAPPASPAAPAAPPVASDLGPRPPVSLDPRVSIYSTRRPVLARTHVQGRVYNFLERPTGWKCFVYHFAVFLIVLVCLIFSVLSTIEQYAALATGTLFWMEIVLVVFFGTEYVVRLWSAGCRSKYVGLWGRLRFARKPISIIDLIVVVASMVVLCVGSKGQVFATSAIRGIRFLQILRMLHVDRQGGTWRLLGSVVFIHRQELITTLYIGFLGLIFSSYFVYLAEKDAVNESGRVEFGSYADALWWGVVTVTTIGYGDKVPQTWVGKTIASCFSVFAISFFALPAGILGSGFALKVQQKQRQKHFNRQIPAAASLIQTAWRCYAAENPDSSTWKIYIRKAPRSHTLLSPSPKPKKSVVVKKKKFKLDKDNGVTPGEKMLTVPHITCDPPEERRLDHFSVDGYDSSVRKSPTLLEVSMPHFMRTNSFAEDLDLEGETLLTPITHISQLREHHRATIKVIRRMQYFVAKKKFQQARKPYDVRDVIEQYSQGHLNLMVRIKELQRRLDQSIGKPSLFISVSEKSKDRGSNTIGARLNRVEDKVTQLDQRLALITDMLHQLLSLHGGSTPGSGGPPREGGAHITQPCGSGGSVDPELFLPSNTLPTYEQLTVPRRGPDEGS
# KCNK3 block: human KCNK3 channel inhibitors, primary screen, CHO cells, FluxOR thallium flux, B-score; B-score at 10 µM; actives 0.84% (n = 340,000); Potassium channel subfamily K member 3 (Homo sapiens), O14649; FluxOR fluorescence; hits give low values;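 active = B-score under library mean minus 4 SD, starting fluorescence ratio at most library mean plus 5 SD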;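 also: more negative B-score means stronger inhibition of thallium flux through KCNK3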
# Kir21 block: inhibitors of mouse Kir2.1 inward-rectifier potassium channel | B-score at 10 µM | AID 1672, 2009 | HEK293-Kir2.1, FluxOR thallium flux fluorescence; hits give low values | actives 0.85% (n = 310,000);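 active = fluorescence ratio B-score at or below minus 3 SD of library scores, with starting-brightness B-score within 2 SD, cut at about -4.2 in these data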;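 also: channel flux triggered by added potassium and thallium sulfate stimulus; B-score of peak minus minimum fluorescence over baseline after thallium stimulus; more negative B-score means stronger Kir2.1 block with less thallium influx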
# KCNK9 inh: KCNK9 potassium channel inhibitors, primary screen, HEK293 cells, thallium flux; AID 488922, 2010; FluxOR thallium flux fluorescence; hits give low values; actives 1.2% (n = 310,000); B-score at 10 µM; Potassium channel subfamily K member 9 (Homo sapiens), Q9NPC2;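 active = ratio B-score over 3 SD below the library mean, with starting fluorescence within 5 SD of its mean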;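 also: negative B-score means less thallium flux so channel inhibition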
# hERG rescue: hERG rescue from dofetilide block, primary screen, cell-based, CHO-hERG, FluxOR thallium flux, dofetilide IC70; Voltage-gated inwardly rectifying potassium channel KCNH2 (Homo sapiens), Q12809; dofetilide IC70 present; activation (rescue from dofetilide block), less the hit threshold, % at 10 µM; actives 0.51% (n = 310,000);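 active = activation above the mean of controls blocked by dofetilide plus 5 SD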;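 also: thallium influx through hERG after potassium depolarization seen as dye fluorescence rise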
# KCNQ1 pot: potentiators or activators of KCNQ1 channel, primary screen, cell-based, thallium flux, high-throughput; actives 0.35% (n = 310,000); Potassium voltage-gated channel subfamily KQT member 1 (Homo sapiens), P51787; B-score at 10 µM; AID 2648, 2010; CHO-K1 KCNQ1, thallium flux FluxOR fluorescence; hits give high values;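 active = fluorescence ratio B-score, a plate-corrected score, at least three library SD, with initial intensity B-score within 5 SD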
#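 Assay system: CHO-K1 cells stably expressing KCNQ1. Medium: assay buffer for compound exposure, DMSO matched across wells. Timing: 37 °C overnight plating, 90-min dark dye load, 20-min compound pretreatment. Signal: kinetic FluxOR fluorescence, 10 s baseline plus 110 s post-stimulus.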
# An asterisk follows results filed as active; i = inactive; nt = not tested or not shown.
SMILES,KCNQ1 block,KCNK3 block,Kir21 block,KCNK9 inh,hERG rescue,KCNQ1 pot
O=C(N/N=C/c1cccnc1)c1ccccc1OCc1ccc(Cl)cc1,i,nt,0.18,-6.87*,-4.5,i
Cc1c(C(=O)OCC(=O)NCc2ccco2)cccc1[N+](=O)[O-],nt,i,nt,nt,nt,nt
N=C1S/C(=C\c2ccco2)C(=O)N1c1nccs1,i,i,-0.4,i,-3.7,9*
CCCCOc1ccc(-c2nnn(C(C)C(=O)OCC)n2)cc1 (centres undefined),i,i,-0.06,-7.22*,-3.1,i
COC(=O)Oc1c(Br)c(=O)oc2ccccc12,i,i,-4.75*,i,-34.1,i
COc1ccc(S(=O)(=O)NCc2cc(=O)n(C)c(=O)n2C)cc1C,i,i,0.77,i,-4.9,i
CCC(C)Nc1ccc(NC(C)CC)cc1 (centres undefined),nt,-8.93*,nt,nt,nt,nt
CCc1cc(=O)oc2c(C)c(O)c(CN3CCCCC3)cc12,i,i,0.8,i,-12.3,i
O=C(c1ccc(-c2ccccc2Cl)o1)N1CCCCCCC1,nt,i,nt,nt,nt,nt
O=C(NNC(=O)c1ccccc1O)c1ccc(NS(=O)(=O)c2ccc(F)c(F)c2)cc1,6*,i,-0.98,i,-29.1,i
CC(C(=O)N1CCN(c2ccccc2)CC1)c1ccc([N+](=O)[O-])cc1 (centres undefined),i,i,-0.81,i,-1.1,i
COc1ccc(C(=O)Nc2cc(-c3ccccc3)nn2-c2ccccc2F)cc1,nt,i,nt,nt,nt,nt
COc1c(CC=C(C)C)cc(C2CC(=O)c3c(O)cc(O)cc3O2)cc1CC=C(C)C (centres undefined),8*,i,-1.05,i,-13.2,i
COc1ccc(S(=O)(=O)Nc2cc(C(C)C)c(O)cc2C)cc1,i,i,-1.32,i,-12.2,i
CC(OC(=O)c1cccc(S(=O)(=O)N(C)C)c1)C(=O)NCC(=O)Nc1ccc(F)c(F)c1F (centres undefined),nt,i,nt,nt,nt,nt
CC(CCN1C(Nc2ccccc2)=NC[C@@H]1Cc1ccccc1)c1ccccc1 (some centres undefined),i,i,-7.25*,i,-11.9,i
O=C(Nc1cccc([N+](=O)[O-])c1)c1cnccn1,i,i,0.9,i,-0.4,i
CCn1c([N+](=O)[O-])nc2c1c(=O)[nH]c(=O)n2C,i,i,1.41,i,-13.1,i
Cc1cc(O)c(C(C)C)cc1NC(=O)Nc1ccc([N+](=O)[O-])cc1,nt,-10.1*,nt,nt,nt,nt
C/C(=N\N=C(N)N)c1cccc(Cl)c1,i,i,-2.56,i,-3.6,i
CCc1cccc(CC)c1NC(=O)COC(=O)C1(c2ccc(Cl)cc2)CCCC1,i,i,-0.02,-7.13*,-11.8,i
COc1ccc(NS(=O)(=O)c2cc3c(cc2C)N(C(C)=O)CCO3)cc1OC,i,i,-0.01,i,-12.1,i
CCOc1ccc(C2/C(=C(\O)c3cccc(OC)c3)C(=O)C(=O)N2c2ccccn2)cc1OC (centres undefined),i,i,1.26,i,-11.2,i
CC(C)=CCc1c(O)c(CC=C(C)C)c2c(c1O)C(=O)CC(c1ccc(O)cc1)O2 (centres undefined),8*,i,-0.37,i,-3.6,i
NC(=O)C1(Nc2ccc(-c3ccc(Br)cc3)cc2)CCCC1,nt,i,nt,nt,nt,nt
SMILES,KCNQ1 block,KCNK3 block,Kir21 block,KCNK9 inh,hERG rescue,KCNQ1 pot
Cc1ccc(C(=O)Oc2ccc([N+](=O)[O-])cc2)cc1S(=O)(=O)N1CCCCCC1,i,i,-1.72,-8.06*,-8.0,i
CCc1ccc(-c2cc(C)no2)cc1S(=O)(=O)N1CCN(c2cccc(C)c2C)CC1,i,i,0,i,-10.1,i
COCC1CCCN(C(=O)c2cc(COc3ccc4ncccc4c3)on2)C1 (centres undefined),6*,i,0.02,i,-18.5,i
COc1cc2c(cc1OC)CN(c1ccc3ccccc3n1)CC2,i,i,-11.1*,i,-17.8,i
CC(C)CC(COCc1ccc(C(F)(F)F)cc1)N1CCN(C(=O)c2ccc(C(F)(F)F)cc2)CCC1=O (centres undefined),i,i,0.14,-7.13*,-3.9,i
COc1ccc(N2CSC3=C(C#N)C(c4cccc(OC)c4OC)CC(=O)N3C2)cc1 (centres undefined),i,i,0.34,i,-9.2,i
O=C(COC(=O)C1CCC(=O)N1)Nc1ccc(Oc2ccccc2)cc1 (centres undefined),i,i,0,i,33.3*,i
Cc1ccc(O)c(CNc2nc3ccccc3n2C(C)C)c1,i,i,0.42,i,-4.2,i
Cc1ccc(N=Nc2ccc(O)c3ncccc23)cc1C,i,i,-0.82,i,-1.0,11*
CCCCN1C[C@H](COC(=O)CCC)Oc2cccc(F)c2S1(=O)=O,nt,i,nt,nt,nt,nt
CSC(=NC#N)N1CCN(C(=NC#N)SC)CC1,i,i,-0.19,i,-6.0,i
Cc1ncc(CN2CCCC(C(=O)Nc3ccc(-c4cccc(F)c4)cc3)C2)n1C (centres undefined),i,i,-4.29*,i,-19.9,i
O=C(NN1C(=O)C2C3c4ccccc4C(c4ccccc43)[C@@H]2C1=O)c1ccccc1 (some centres undefined),i,i,-0.57,i,0.8,i
Cc1ccc2[nH]c(=O)c(CN(CCCN(C)C)C(=S)NCCc3ccccc3)cc2c1,i,i,-3.34,i,-9.1,10*
NC(=O)c1cccnc1Nc1cccc([N+](=O)[O-])c1,i,i,-0.11,i,9.4*,i
O=C(CSc1nc(=O)n2ccccc2n1)NCc1ccc(F)cc1,i,i,0.61,i,-11.1,i
CCC(CC)NC(=O)C1CC(=O)N(CCc2ccc(F)cc2)C1 (centres undefined),i,i,-0.3,i,-5.1,i
COc1ccc(C(=O)Nc2sc(C)c(-c3ccccc3)c2C#N)cc1OC,6*,-10.6*,-0.34,i,-4.9,i
Cc1nnc(Sc2cc(NCCO)c([N+](=O)[O-])c3nonc23)s1,8*,i,-2.1,i,-36.4,i
Cc1ccc(NC(=S)N=Nc2c(O)n(C)c3ccc(S(=O)(=O)N4CCOCC4)cc23)cc1C,i,i,0.47,i,-1.0,i
